# Laboratory results as given in ChEMBL document CHEMBL1129594 (J Med Chem, 1996).
# Assays:
# Vanilloid receptor = Vanilloid receptor (Rattus norvegicus, UniProt Q9ERZ8+Q9WUD2+O35433); assay: Compound tested in vitro for [Ca2+] influx into neonatal rat dorsal root ganglia (DRG); type: functional
# Mus musculus [1] = assay: In vivo tail-flick latency after subcutaneous administration in mouse as an evaluation of antinociceptive potency; type: functional; details: sc
# Mus musculus [2] = assay: Compound tested for in vivo writhing antinociceptive assay in mouse after subcutaneous administration; type: functional; details: sc
# Procedure, shortened: (§1)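 Female CD-1 mice (20 g), kept on 12 h light/12 h dark and fasted overnight, 10 per group. Drug or vehicle was given sc or orally 55 min before ip acetic acid (0.3 mL, 200 mM). Abdominal constrictions were counted over the 5 min starting 5 min after acid. Effect was taken as the drug/vehicle writhe ratio, and ED50 (dose halving writhes) came from a logistic fit with standard error.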
# Mus musculus [3] = assay: Compound tested for in vivo writhing antinociceptive assay in mouse after peroral administration; type: functional; details: po; procedure, shortened: as §1
# Mus musculus [4] = assay: In vivo tail-flick latency after peroral administration in mouse as an evaluation of antinociceptive potency; type: functional; details: po
# Cavia porcellus [5] = assay: Threshold dose required to cause increase in airway opening pressure […] of guinea pig after intravenous administration; type: functional
# Procedure, shortened: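 Dunkin-Hartley guinea pigs (400-450 g, n = 4 per group) under urethane (2 g/kg), held at 37 °C. Carotid cannula for blood pressure, jugular cannula for iv drug. Tracheal cannula with ventilation at 60 strokes/min and 10 mL/kg tidal volume. Airway opening pressure was read by differential transducer on the tracheal side arm. Threshold iv dose raising Pao was recorded.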
# Cavia porcellus [6] = assay: Threshold dose required to cause increase in airway opening pressure […] of guinea pig after intravenous administration
smiles,measurement,setting,value
COc1cc(C/N=C(\S)NCCc2ccccc2)ccc1OCCN,EC50,Vanilloid receptor,2720 nM
COc1cc(CN/C(S)=N/C=C\c2ccc(Cl)cc2)ccc1O,EC50,Vanilloid receptor,41 nM
COc1cc(C/N=C(\S)NCCc2ccc(F)cc2)ccc1OCCN,EC50,Vanilloid receptor,2300 nM
CNCCOc1ccc(C/N=C(\S)NCCc2ccc(Cl)cc2)cc1OC,EC50,Vanilloid receptor,7030 nM
COc1cc(CN/C(S)=N/C=C/c2ccc(Cl)cc2)ccc1O,EC50,Vanilloid receptor,410 nM
COc1cc(C/N=C(\S)NCc2ccc(C(C)(C)C)cc2)ccc1OCCN,ED50,Mus musculus [1],0.4 µmol/kg
same,ED50,Mus musculus [2],0.49 µmol/kg
same,EC50,Vanilloid receptor,170 nM
same,ED50,Mus musculus [3],2.55 µmol/kg
same,ED50,Mus musculus [4],1.45 µmol/kg
same,Dose,Cavia porcellus [5],0.062 µM/kg
COc1cc(CNC(=O)CCCC/C=C/C(C)C)ccc1O [CAPSAICIN],ED50,Mus musculus [1],10.3 µmol/kg
same,ED50,Mus musculus [2],5.72 µmol/kg
same,ED50,Mus musculus [4],962 µmol/kg
same,Dose,Cavia porcellus [5],0.018 µM/kg
COc1cc(C/N=C(\S)NCCc2ccc(C(C)(C)C)cc2)ccc1OCCN,EC50,Vanilloid receptor,710 nM
COc1cc(C/N=C(\S)NCCc2ccc(Cl)cc2)ccc1OCCN,ED50,Mus musculus [1],4.8 µmol/kg
same,ED50,Mus musculus [2],3.32 µmol/kg
same,ED50,Mus musculus [3],11.4 µmol/kg
same,ED50,Mus musculus [4],22.9 µmol/kg
same,Dose,Cavia porcellus [5],0.137 µM/kg
COc1cc(C/N=C(\S)NCCc2ccc(Cl)cc2Cl)ccc1OCCN,EC50,Vanilloid receptor,320 nM
COc1cc(C/N=C(\S)NCCc2ccc(Cl)cc2)ccc1OCCNC(=O)OC(C)(C)C,EC50,Vanilloid receptor,3000 nM
COc1cc(C/N=C(\S)NCCc2ccc(Cl)cc2)ccc1OCCN1C(=O)c2ccccc2C1=O,EC50,Vanilloid receptor,53000 nM
COc1cc(C/N=C(\S)NCCc2ccc(Cl)cc2)ccc1OCCNC(C)=O,EC50,Vanilloid receptor,5130 nM
COc1cc(C/N=C(\S)NCCc2ccc(F)cc2)ccc1O,EC50,Vanilloid receptor,130 nM
COc1cc(C/N=C(\S)NCCc2ccccc2)ccc1O,EC50,Vanilloid receptor,480 nM
CCOC(=O)NCCOc1ccc(C/N=C(\S)NCCc2ccc(Cl)cc2)cc1OC,EC50,Vanilloid receptor,6140 nM
COc1cc(C/N=C(\S)NCCc2ccc(Cl)cc2)ccc1OCC[N+](C)(C)C.O=C([O-])C(F)(F)F,EC50,Vanilloid receptor,> 100000 nM
COc1cc(C/N=C(\S)NCCc2ccc(Cl)cc2)ccc1OCCN(C)C,EC50,Vanilloid receptor,3520 nM
COc1cc(CNC(=S)NCc2ccc(C(C)(C)C)cc2)ccc1O,EC50,Vanilloid receptor,510 nM
CCCCCCCC/C=C\CCCCCCCC(=O)NCc1ccc(O)c(OC)c1 [OLVANIL],ED50,Mus musculus [1],11.3 µmol/kg
same,ED50,Mus musculus [2],2.1 µmol/kg
same,Dose,Cavia porcellus [6],>0.1 µM/kg
same,ED50,Mus musculus [4],> 400 µmol/kg
COc1cc(C/N=C(\S)NCCc2ccc(Cl)cc2Cl)ccc1O,EC50,Vanilloid receptor,130 nM
COc1cc(C/N=C(\S)NCCc2ccc(Cl)cc2)ccc1O,ED50,Mus musculus [1],11.8 µmol/kg
same,ED50,Mus musculus [2],10.1 µmol/kg
same,EC50,Vanilloid receptor,56 nM
same,ED50,Mus musculus [4],370 µmol/kg
same,Dose,Cavia porcellus [5],0.025 µM/kg
CCCCCCCC/C=C\CCCCCCCC(=O)NCc1ccc(OCCN)c(OC)c1,ED50,Mus musculus [1],6.3 µmol/kg
same,ED50,Mus musculus [2],3.06 µmol/kg
same,Dose,Cavia porcellus [6],>0.1 µM/kg
same,ED50,Mus musculus [4],184 µmol/kg
